Test results as given in article PMC5299621 (The Journal of General Physiology, 2017).

Key:
hTRPM2 WT channel = hTRPM2 WT channel (Homo sapiens, UniProt O94759); test: Whole-cell recording of ADPR-induced currents, HEK293 cells expressing WT hTRPM2; assay type: cell-based
hTRPM2 H1346W mutant = hTRPM2 H1346W mutant (Homo sapiens, UniProt O94759, H1346W); test: Whole-cell ADPR-induced currents, HEK293, H1346W mutant; assay type: cell-based
hTRPM2 T1347F mutant = hTRPM2 T1347F mutant (Homo sapiens, UniProt O94759, T1347F); test: Whole-cell ADPR-induced currents, HEK293, T1347F mutant; assay type: cell-based
hTRPM2 T1347Y mutant = hTRPM2 T1347Y mutant (Homo sapiens, UniProt O94759, T1347Y); test: Whole-cell ADPR-induced currents, HEK293, T1347Y mutant; assay type: cell-based
hTRPM2 L1379S mutant = hTRPM2 L1379S mutant (Homo sapiens, UniProt O94759, L1379S); test: Whole-cell ADPR-induced currents, HEK293, L1379S mutant; assay type: cell-based
hTRPM2 S1391A mutant = hTRPM2 S1391A mutant (Homo sapiens, UniProt O94759, S1391A); test: Whole-cell ADPR-induced currents, HEK293, S1391A mutant; assay type: cell-based
hTRPM2 E1409A mutant = hTRPM2 E1409A mutant (Homo sapiens, UniProt O94759, E1409A); test: Whole-cell ADPR-induced currents, HEK293, E1409A mutant; assay type: cell-based
hTRPM2 E1409Q mutant = hTRPM2 E1409Q mutant (Homo sapiens, UniProt O94759, E1409Q); test: Whole-cell ADPR-induced currents, HEK293, E1409Q mutant; assay type: cell-based
hTRPM2 G1389A mutant [1] = biological target: T1, hTRPM2 G1389A mutant (Homo sapiens, UniProt O94759, G1389A); test: Whole-cell ADPR-induced currents, HEK293, G1389A mutant; assay type: cell-based; conditions: 3 µM and 100 µM ADPR (Fig. 3 C)
Summary of the method: (§1)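 HEK293 cells were cotransfected with 50 ng EGFP plus 1 µg WT or mutant hTRPM2 plasmid and recorded 24–36 h later, choosing cells of similar fluorescence and size. Recording was whole-cell at RT. […] Cells were held at 0 mV with a 500-ms ramp from −100 to 100 mV every 5 s. Currents were normalized to same-day mean maximal WT current. EC50 came from Hill fits. At least five cells per condition.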

hTRPM2 H1346F mutant = hTRPM2 H1346F mutant (Homo sapiens, UniProt O94759, H1346F); test: Whole-cell ADPR-induced currents, HEK293, H1346F mutant; assay type: cell-based; conditions: H1346F (Fig. 5 B)
Summary of the method: as §1

hTRPM2 T1347I mutant = hTRPM2 T1347I mutant (Homo sapiens, UniProt O94759, T1347I); test: Whole-cell ADPR-induced currents, HEK293, T1347I mutant; assay type: cell-based; conditions: T1347I (Fig. 5 C)
Summary of the method: as §1

hTRPM2 R1433L mutant = hTRPM2 R1433L mutant (Homo sapiens, UniProt O94759, R1433L); test: Whole-cell ADPR-induced currents, HEK293, R1433L mutant; assay type: cell-based; conditions: R1433L (Fig. 5 E)
Summary of the method: as §1

hTRPM2 R1433Q mutant = hTRPM2 R1433Q mutant (Homo sapiens, UniProt O94759, R1433Q); test: Whole-cell ADPR-induced currents, HEK293, R1433Q mutant; assay type: cell-based; conditions: R1433Q (Fig. 5 E)
Summary of the method: as §1

hTRPM2 Y1349F mutant = hTRPM2 Y1349F mutant (Homo sapiens, UniProt O94759, Y1349F); test: Whole-cell ADPR-induced currents, HEK293, Y1349F mutant; assay type: cell-based; conditions: Y1349F (Fig. 6 B)
Summary of the method: as §1

hTRPM2 Y1349S mutant = hTRPM2 Y1349S mutant (Homo sapiens, UniProt O94759, Y1349S); test: Whole-cell ADPR-induced currents, HEK293, Y1349S mutant; assay type: cell-based; conditions: Y1349S (Fig. 6 B)
Summary of the method: as §1

hTRPM2 L1484A mutant = hTRPM2 L1484A mutant (Homo sapiens, UniProt O94759, L1484A); test: Whole-cell ADPR-induced currents, HEK293, L1484A mutant; assay type: cell-based; conditions: 3 µM and 100 µM ADPR (Fig. 3 C)
Summary of the method: as §1

hTRPM2 D1287A mutant = hTRPM2 D1287A mutant (Homo sapiens, UniProt O94759, D1287A); test: Whole-cell ADPR-induced currents, HEK293, D1287A mutant; assay type: cell-based; conditions: ADPR 100 µM (Fig. 8)
Summary of the method: as §1

hTRPM2 S1340A mutant = hTRPM2 S1340A mutant (Homo sapiens, UniProt O94759, S1340A); test: Whole-cell ADPR-induced currents, HEK293, S1340A mutant; assay type: cell-based; conditions: ADPR 100 µM (Fig. 8)
Summary of the method: as §1

TRPM2 E1409K mutation = conditions: ref Perraud et al., 2005, Tóth et al., 2014; cited from earlier work
hTRPM2 G1389A mutant [2] = biological target: T1, hTRPM2 G1389A mutant; test: Whole-cell recording of H2O2-induced TRPM2 currents, G1389A mutant; assay type: cell-based; conditions: extracellular H2O2, 10 mM / 30 mM
Summary of the method: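 Whole-cell recording at RT was done on transiently transfected HEK293 cells, alongside untransfected and WT-expressing cells. Pipette: 147 mM NaCl, 0.05 mM EGTA, 1 mM MgCl2, 10 mM HEPES, pH 7.3. Cells were held at 0 mV with a 500-ms ramp from −100 to 100 mV every 5 s. At least six cells per condition.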

hTRPM2 G1389A mutant [3] = biological target: T1, hTRPM2 G1389A mutant; test: Whole-cell recording of calcium-induced TRPM2 currents, G1389A mutant; assay type: cell-based; conditions: 50 mM calcium, intracellular solution
Summary of the method: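 Transiently transfected HEK293 cells were compared with untransfected and WT-expressing cells by whole-cell recording at RT. Cells were held at 0 mV with a 500-ms ramp from −100 to 100 mV every 5 s. At least six cells per condition.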

T1 sequence (O94759 whole entry G1389A): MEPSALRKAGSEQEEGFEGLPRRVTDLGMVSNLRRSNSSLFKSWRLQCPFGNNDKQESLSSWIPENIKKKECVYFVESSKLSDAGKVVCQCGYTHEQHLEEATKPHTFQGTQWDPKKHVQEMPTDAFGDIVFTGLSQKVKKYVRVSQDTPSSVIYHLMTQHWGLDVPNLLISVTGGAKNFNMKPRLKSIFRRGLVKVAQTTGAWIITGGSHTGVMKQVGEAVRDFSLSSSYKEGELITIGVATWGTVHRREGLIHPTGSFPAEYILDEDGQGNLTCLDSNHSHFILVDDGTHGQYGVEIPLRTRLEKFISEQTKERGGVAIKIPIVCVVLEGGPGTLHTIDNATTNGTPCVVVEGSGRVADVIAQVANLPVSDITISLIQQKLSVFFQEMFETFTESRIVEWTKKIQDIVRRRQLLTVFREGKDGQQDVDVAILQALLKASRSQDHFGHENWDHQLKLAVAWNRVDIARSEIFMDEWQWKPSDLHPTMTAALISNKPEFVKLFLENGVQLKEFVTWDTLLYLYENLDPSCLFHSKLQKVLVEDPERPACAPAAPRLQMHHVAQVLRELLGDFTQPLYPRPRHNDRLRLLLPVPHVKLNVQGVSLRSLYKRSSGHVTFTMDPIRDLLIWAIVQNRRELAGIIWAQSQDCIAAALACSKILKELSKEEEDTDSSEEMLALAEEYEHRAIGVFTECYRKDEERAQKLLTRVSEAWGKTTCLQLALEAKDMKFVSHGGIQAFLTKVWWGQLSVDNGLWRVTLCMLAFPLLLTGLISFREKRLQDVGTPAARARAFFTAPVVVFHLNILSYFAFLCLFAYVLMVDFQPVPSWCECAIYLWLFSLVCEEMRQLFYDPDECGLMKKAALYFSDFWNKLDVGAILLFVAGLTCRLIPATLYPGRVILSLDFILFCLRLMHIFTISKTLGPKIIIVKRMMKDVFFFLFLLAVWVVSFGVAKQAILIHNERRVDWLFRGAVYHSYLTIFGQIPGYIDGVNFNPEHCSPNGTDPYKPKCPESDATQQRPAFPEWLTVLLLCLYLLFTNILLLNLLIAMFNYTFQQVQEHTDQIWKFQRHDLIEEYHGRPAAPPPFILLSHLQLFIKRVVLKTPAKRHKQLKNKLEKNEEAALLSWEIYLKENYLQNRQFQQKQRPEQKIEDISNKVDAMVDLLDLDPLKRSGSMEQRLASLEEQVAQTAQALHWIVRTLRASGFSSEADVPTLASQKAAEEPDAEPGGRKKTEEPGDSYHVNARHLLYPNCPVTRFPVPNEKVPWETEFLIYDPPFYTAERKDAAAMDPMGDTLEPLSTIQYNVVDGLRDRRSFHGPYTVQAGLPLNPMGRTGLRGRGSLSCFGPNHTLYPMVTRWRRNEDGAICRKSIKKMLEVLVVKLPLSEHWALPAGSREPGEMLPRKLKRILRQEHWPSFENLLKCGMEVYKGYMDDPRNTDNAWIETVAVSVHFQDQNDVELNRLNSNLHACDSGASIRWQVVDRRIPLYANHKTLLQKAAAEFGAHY
hTRPM2 T1347Y mutant, sequence (O94759 whole entry T1347Y): as the sequence (O94759 whole entry G1389A) above, with T1347Y, A1389G counted along it
hTRPM2 T1347I mutant, sequence (O94759 whole entry T1347I): as the sequence (O94759 whole entry G1389A) above, with T1347I, A1389G counted along it
hTRPM2 H1346F mutant, sequence (O94759 whole entry H1346F): as the sequence (O94759 whole entry G1389A) above, with H1346F, A1389G counted along it
hTRPM2 E1409Q mutant, sequence (O94759 whole entry E1409Q): as the sequence (O94759 whole entry G1389A) above, with A1389G, E1409Q counted along it
hTRPM2 R1433Q mutant, sequence (O94759 whole entry R1433Q): as the sequence (O94759 whole entry G1389A) above, with A1389G, R1433Q counted along it
hTRPM2 T1347F mutant, sequence (O94759 whole entry T1347F): as the sequence (O94759 whole entry G1389A) above, with T1347F, A1389G counted along it
hTRPM2 E1409A mutant, sequence (O94759 whole entry E1409A): as the sequence (O94759 whole entry G1389A) above, with A1389G, E1409A counted along it
hTRPM2 WT channel, sequence (O94759 whole entry): as the sequence (O94759 whole entry G1389A) above, with A1389G counted along it
hTRPM2 D1287A mutant, sequence (O94759 whole entry D1287A): as the sequence (O94759 whole entry G1389A) above, with D1287A, A1389G counted along it
hTRPM2 R1433L mutant, sequence (O94759 whole entry R1433L): as the sequence (O94759 whole entry G1389A) above, with A1389G, R1433L counted along it
hTRPM2 L1484A mutant, sequence (O94759 whole entry L1484A): as the sequence (O94759 whole entry G1389A) above, with A1389G, L1484A counted along it
hTRPM2 Y1349F mutant, sequence (O94759 whole entry Y1349F): as the sequence (O94759 whole entry G1389A) above, with Y1349F, A1389G counted along it
hTRPM2 H1346W mutant, sequence (O94759 whole entry H1346W): as the sequence (O94759 whole entry G1389A) above, with H1346W, A1389G counted along it
hTRPM2 L1379S mutant, sequence (O94759 whole entry L1379S): as the sequence (O94759 whole entry G1389A) above, with L1379S, A1389G counted along it
hTRPM2 Y1349S mutant, sequence (O94759 whole entry Y1349S): as the sequence (O94759 whole entry G1389A) above, with Y1349S, A1389G counted along it
hTRPM2 S1340A mutant, sequence (O94759 whole entry S1340A): as the sequence (O94759 whole entry G1389A) above, with S1340A, A1389G counted along it
hTRPM2 S1391A mutant, sequence (O94759 whole entry S1391A): as the sequence (O94759 whole entry G1389A) above, with A1389G, S1391A counted along it

Molecule: adenosine diphosphate ribose [ADPR]
- Hill slope (hTRPM2 WT channel): 2.6
- Hill slope (hTRPM2 H1346W mutant): 2.0
- Hill slope (hTRPM2 T1347F mutant): 1.2
- Hill slope (hTRPM2 T1347Y mutant): 1.3
- Hill slope (hTRPM2 L1379S mutant): 1.0
- Hill slope (hTRPM2 S1391A mutant): 2.7
- Hill slope (hTRPM2 E1409A mutant): 1.5
- Hill slope (hTRPM2 E1409Q mutant): 1.6
- Channel activation by ADPR (hTRPM2 G1389A mutant [1]): failed to be activated
- Channel sensitivity to ADPR (hTRPM2 H1346F mutant): completely insensitive
- Channel sensitivity to ADPR (hTRPM2 T1347I mutant): completely lost sensitivity
- Response to ADPR (hTRPM2 R1433L mutant): no response
- Response to ADPR (hTRPM2 R1433Q mutant): no response
- Channel activation by ADPR (hTRPM2 Y1349F mutant): did not significantly alter channel activation
- Channel activation by ADPR (hTRPM2 Y1349S mutant): neither Y1349A nor Y1349S mutant could be activated
- Channel function with ADPR (hTRPM2 L1484A mutant): lack of channel function
- Activity induced by ADPR (hTRPM2 D1287A mutant): normal activity
- Activity induced by ADPR (hTRPM2 S1340A mutant): normal activity
- Impact of mutation on ADPR binding to the NUDT9-H domain (TRPM2 E1409K mutation): little impact

Molecule: OO [H2O2]
- H2O2-induced current (hTRPM2 G1389A mutant [2]): failed to induce a current

Molecule: [Ca+2] [calcium]
- Channel activation by calcium (hTRPM2 G1389A mutant [3]): readily activated
